# Source: PMC6939458 (Cancer cell, 2019)
# Tests used:
# MycCaP tumor allografts = assay: MycCaP allograft/xenograft mouse model; format: in vivo
# In short: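 Male FVB (allograft) or NSG (xenograft) mice, 6–8 weeks, ~25 g, acclimated >4 days. Injected s.c. in flanks with 1 × 10⁶ MycCaP E-box-luciferase cells in 100 μl Matrigel. Tumors followed by caliper ((length × width × width)/2) and by bioluminescent imaging after i.p. substrate injection. Body weight recorded. Tumor tissue assessed by H&E and immunofluorescence for Ki67, MYC pT58 and PD-L1.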
# [1] = Maximum tolerated dose / acute toxicity in mice; format: in vivo; conditions: 361-treated mice
# [2] = system: pheochromocytoma PC12 cells; assay: Cell viability, PC12 cells; format: cell-based; conditions: PC12, does not require MYC/MAX dimer for proliferation
# In short: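 PC12 cells were grown in F-12K with 2% heat-inactivated FBS and 12.5% horse serum. They were seeded at 1000 to 5000 cells per well in 96-well plates and treated for 2 to 7 days. Read-out was viable-cell count or MTS absorbance at 490 nm.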
# MAX/MAX homodimer = MAX/MAX homodimer (Homo sapiens, UniProt P61244); assay: EMSA, MAX/MAX homodimer binding to E-box DNA; format: biochemical
# [3] = system: Rat1 fibroblasts (HO15.19, TGR.1); assay: Cell viability, Rat1 fibroblasts; format: cell-based, rat; conditions: HO15.19 vs TGR.1
# In short: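 Myc-knockout HO15.19 and wild-type TGR.1 Rat-1 fibroblasts were kept in DMEM with 10% calf serum. They were seeded in 48-well plates at 1000 per well (HO15.19) or 3000 per well (TGR.1). After 2 to 7 days of treatment, viable cells were counted or MTS absorbance was read at 490 nm.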
# [4] = system: MycCaP organoids and FVB mouse prostate organoids; assay: Prostate organoid culture; format: cell-based; conditions: 4 days treatment
# In short: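 Prostate lobes from 8–10-week-old FVB males were minced and digested with collagenase in RPMI1640/10% FBS for 2 hr at 37 °C. Trypsin and DNase I followed, then a 40 μm strainer. Cells were plated on ultra-low-attachment plates: 5,000 normal cells or 1000 MycCaP cells per 100 μl, with media added at day 4. Organoids formed by day 7 (normal) or day 4 (MycCaP). They were pelleted, resuspended in media with compound or DMSO, and imaged in bright field 4 days after treatment.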
# MYC353–439 = MYC353–439 (Homo sapiens, UniProt P01106); assay: Fluorescence polarization competition assay against 10074-G5; format: binding
# MYC/MAX/DNA complex = MYC/MAX/DNA complex (Homo sapiens, UniProt P01106); assay: EMSA, MYC/MAX/DNA complex formation; format: biochemical
# [5] = system: MYC-dependent cancer cells; assay: Cell viability, MYC-dependent cancer cells; format: cell-based; conditions: MycCaP, LNCaP, PC3, MV4–11, HL-60, P493–6, SK-N-B2; 5 days
# In short: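 Cells were seeded at 1000 to 5000 per well in 96-well plates, depending on cell type. Viable cells were counted, or MTS absorbance was read at 490 nm, 2 to 7 days after treatment. MycCaP, PC3, LNCaP and P493–6 were grown in RPMI1640, SK-N-BE(2) in F12 and MV411 in IMDM, each with 10% heat-inactivated FBS and 1% penicillin-streptomycin.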
# [6] = system: MYC target gene expression; assay: RNA-seq and RT-qPCR gene expression; format: cell-based, human
# In short: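 MYCT58A cells were PC3 transduced with Flag-MYCT58A lentivirus and selected with 1.5 μg/ml puromycin. RT-qPCR used human MYC and 18S rRNA primers. For RNA-seq, PC3 cells were treated for 24 hr in triplicate and RNA was extracted after a PBS wash.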
# GSK3β-mediated MYC pT58 = GSK3β-mediated MYC pT58 (Homo sapiens, UniProt P01106); assay: In vitro kinase assay; format: biochemical; conditions: 6 μM
# In short: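 Phosphorylation reactions were run in kinase buffer (25 mM Tris-HCl pH 7.5, 5 mM β-glycerophosphate, 2 mM DTT, 0.1 mM sodium vanadate, 10 mM MgCl₂) at room temperature for 2 hr in total.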
# γ-H2AX = γ-H2AX staining; format: cell-based, human; conditions: 10 μM, 24-hour treatment
# In short: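 PC3 cells were fixed in 4% PFA and permeabilised with 0.5% Triton-X. They were then stained with anti-phospho-histone H2A.X (Ser139) antibody at 1:1000.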
# [7] = system: phosphatase inhibition screening panel; assay: Phosphatase inhibition screening panel; format: biochemical; conditions: 10-dose 3-fold serial dilutions starting at 100 μM
# In short: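 Run in 10-dose IC₅₀ mode, each compound tested singly, with a PTP1B inhibitor as control compound.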
# MYC = MYC (Homo sapiens, UniProt P01106); assay: Cellular thermal shift assay; format: cell-based
# In short: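 PC3 cells (70–80% confluent; also PC3 stably expressing Flag-MYCT58A, puromycin 1.5 μg/ml selected) treated with test compound or DMSO for 30 min. Cells washed, resuspended in PBS with protease/phosphatase inhibitors plus the same compound dose, split into 7–10 aliquots (~1 million cells each), heated 2 min at graded temperatures, then 3 min room temperature. Lysates boiled 5 min at 90 °C; MYC quantified by Western blot densitometry to build melt curves.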
# MYC/MAX interaction = MYC/MAX interaction (Homo sapiens, UniProt P01106); assay: Co-immunoprecipitation and proximity ligation assay in PC3 cells; format: cell-based; conditions: 6 μM
# In short: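 For PLA, PC3 or PC3 T58A cells were grown in chamber slides and treated for 1 to 2 hr, then fixed in 4% PFA and permeabilised with 0.5% Triton-X. PLA signals per cell were counted by image analysis. For co-IP, cells were lysed in 20 mM Tris-HCl pH 8.0, 100 mM NaCl, 1 mM EDTA and 0.5% NP-40. Pellets were enzymatically sheared for 90 min at 4 °C and precipitates were analysed by western blot.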
# [8] = system: 468 kinases, including GSK3β; assay: KINOMEscan kinome screen; format: binding; conditions: 6 μM
# [9] = MycCaP E-box-Luc allografts, i.p.
# [10] = MycCaP tumor tissue after treatment
# [11] = MycCaP tumors post-361 treatment
# Chain of MYC/MAX/DNA complex (P01106 368-454, one chain of several): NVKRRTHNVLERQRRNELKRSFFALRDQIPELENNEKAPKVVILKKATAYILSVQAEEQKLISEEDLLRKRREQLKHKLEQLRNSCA
# Chain of MYC (P01106 16-454): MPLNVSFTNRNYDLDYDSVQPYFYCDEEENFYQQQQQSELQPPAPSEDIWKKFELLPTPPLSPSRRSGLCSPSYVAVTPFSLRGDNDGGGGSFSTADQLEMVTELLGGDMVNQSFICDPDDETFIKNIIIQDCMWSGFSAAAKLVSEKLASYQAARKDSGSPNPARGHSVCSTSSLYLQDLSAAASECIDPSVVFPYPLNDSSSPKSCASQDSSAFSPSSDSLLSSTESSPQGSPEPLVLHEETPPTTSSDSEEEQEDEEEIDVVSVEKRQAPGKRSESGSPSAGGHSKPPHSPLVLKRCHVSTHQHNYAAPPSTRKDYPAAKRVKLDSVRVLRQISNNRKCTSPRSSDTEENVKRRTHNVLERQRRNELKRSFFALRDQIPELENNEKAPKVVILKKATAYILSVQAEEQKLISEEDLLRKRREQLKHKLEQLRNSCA
# Chain of MYC/MAX interaction (P01106 16-454): as above
# Chain of MAX/MAX homodimer (P61244 whole entry): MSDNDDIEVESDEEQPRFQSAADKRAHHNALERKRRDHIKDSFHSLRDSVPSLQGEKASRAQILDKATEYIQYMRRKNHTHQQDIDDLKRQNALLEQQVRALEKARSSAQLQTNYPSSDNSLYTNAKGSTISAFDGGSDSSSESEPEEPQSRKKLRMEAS
# Chain of MYC353–439 (P01106 368-454): as the sequence (P01106 368-454, one chain of several) above
# Chain of GSK3β-mediated MYC pT58 (P01106 16-454): as the sequence (P01106 16-454) above
compound,measurement,setting,value
"Cn1nc(C(F)(F)F)cc1-c1ccc(OCc2ccc(Cl)cc2)c(-c2cc(C(F)(F)F)cc(C(F)(F)F)c2)c1O [Compound 361, 6-((4-chlorobenzyl)oxy)-3-(1-methyl-3-(trifluoromethyl)-1H-pyrazol-5-yl)-3’,5’-bis(trifluoromethyl)-[1,1’-biphenyl]-2-ol]","tumor inhibitory effect, FVB versus NSG mice",MycCaP tumor allografts; 50 mg/kg/day for 4 days,stronger tumor inhibitory effect in immunocompetent FVB mice
same,tumor immune cells by flow cytometry,"MycCaP tumor allografts; 50 mg/kg/day, 2 days on/2 days off for 2 rounds","an increase in CD3^+CD4^+ and CD3^+CD8^+ T cells, IFNγ-expressing CD4^+ and CD8^+ T cells, TNFα-expressing CD8^+ cells, dendritic cells and NK cells"
same,body weight,MycCaP tumor allografts; 70 mg/kg/day,without additional loss in mouse body weight
same,body weight loss,"MycCaP tumor allografts; 100 mg/kg/day, average",10%
same,"tumor growth, combination with anti-PD1","MycCaP tumor allografts; 361 50 mg/kg/day 2 days then anti-PD1 100 μg/d 2 days, 4 cycles",synergistic suppression of tumor growth
same,tumor growth,"MycCaP tumor allografts; FVB mice, established MycCaP allografts, 100 mg/kg/day",induced tumor regression
same,E-box luciferase activity in vivo,MycCaP tumor allografts; [9],significantly reduced
same,"tumor size, rapid in vivo screen",MycCaP tumor allografts; [9],significantly reduced
same,Ki67 proliferation marker in tumor tissues,MycCaP tumor allografts; [10],decreased
same,MYC pT58 level in tumor tissues,MycCaP tumor allografts; [10],increased
same,PD-L1 expression on tumor cells,MycCaP tumor allografts; [11],upregulation of PD-L1 expression
same,tumor infiltration of CD3+ T cells,MycCaP tumor allografts; [11],enhanced tumor infiltration of CD3^+ T cells
same,tolerability,"MycCaP tumor allografts; combination study dose, 50 mg/kg/day 2 days on/off",well-tolerated
same,tumor growth,MycCaP tumor allografts; treatment re-started at 70 mg/kg/day,effective in controlling tumor growth
same,histopathological analysis of major organs,[1],suppression of the splenic white pulp and hepatocyte hypertrophy
same,effect on cell viability,[2],little effect
same,MAX/MAX homodimer binding to E-box DNA,MAX/MAX homodimer,but not the closely related MAX/MAX homodimer
same,sensitivity of Myc knockout versus wild-type fibroblasts,[3],more resistant
same,sensitivity of MycCaP versus normal prostate organoids,[4],more sensitive
same,Kd,MYC353–439,3.2 µM
same,disruption of MYC/MAX/DNA complex formation,MYC/MAX/DNA complex; EMSA,impaired
same,activity in vitro,MYC/MAX/DNA complex; EMSA and cell viability assays,active
same,"IC50s, cell viability",[5],low micromolar
same,MYC mRNA levels,[6],not altered
same,expression of MYC target genes CDC25A and MYB,"[6]; 6 μM, 24 hr, MYCT58A-expressing cells",potently suppressed
same,"MYC target gene expression (GSEA, six gene sets)","[6]; 6 μM, 24 hr, RNA-seq",significantly down regulated in all gene sets
same,pT58 levels in in vitro kinase assay,GSK3β-mediated MYC pT58,significantly increased pT58 levels
same,induction of γ-H2AX,γ-H2AX,did not observe induction
same,phosphatase inhibition screening panel result,[7],negative
same,interaction with MYCT58A by CETSA,"MYC; 6 μM, MYCT58A-expressing PC3 cells",can interact
same,thermal stability of MYC protein (CETSA),"MYC; PC3 cells, 30 min, 361 4–10 μM, G5 15–60 μM, 360 6 μM",significant thermal destabilization
same,MYCT58A/MAX interactions (PLA),MYC/MAX interaction; MYCT58A-expressing PC3 cells,disrupted
same,MYC/MAX interaction by co-IP and PLA,"MYC/MAX interaction; PC3 cells, 1 hr",disruption of the MYC/MAX interaction
same,kinome screen result,[8],negative
